Reference: article PMC2920133 (Biochemistry, 2010)
Positions count from the first letter of the chain named. Read-outs that look alike come from different tables or passages of the source.

Columns and labels:
[1] = target: ArsD109 V17W single-tryptophan derivative (Escherichia coli, UniProt P46003, V17W/W35Y/W97Y); type: binding; details: for fluorescence quenching: high concentrations: 5 mM As(III) or 0.1 mM Sb(III) (Figure 2B)
[2] = target: ArsD109 T15W single-tryptophan derivative (Escherichia coli, UniProt P46003, T15W/W35Y/W97Y); assay: Intrinsic tryptophan fluorescence quenching, metalloid binding to T15W; details: for fluorescence quenching: high concentrations: 5 mM As(III) or 0.1 mM Sb(III) (Figure 2B)
ArsD109 C18G/T15W = target: T1, ArsD109 C18G/T15W (Escherichia coli, UniProt P46003, C18G/T15W/W35Y/W97Y); assay: Intrinsic tryptophan fluorescence quenching, As; type: binding
T1 sequence (P46003 1-109 T15W/C18G/W35Y/W97Y): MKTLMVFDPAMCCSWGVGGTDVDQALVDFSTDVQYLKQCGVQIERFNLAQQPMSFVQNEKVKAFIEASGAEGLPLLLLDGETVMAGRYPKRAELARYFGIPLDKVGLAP
Method in brief: (§1)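 N-terminal His6 ArsD109 (W35/97Y, T15W, plus single Cys→Gly) expressed in BL21(DE3) with 0.3 mM IPTG for 3 h. Used at 1 μM in 50 mM MOPS-KOH pH 7.5 with 0.25 mM EDTA, room temperature. Sodium arsenite titrated. Quenching rate k_obs (ex 295 nm, em 345 nm) fitted per arsenite concentration; k_obs = k_off + k_on[As(III)], and Kd = k_off/k_on.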

ArsD109 C12G/T15W = target: T2, ArsD109 C12G/T15W (Escherichia coli, UniProt P46003, C12G/T15W/W35Y/W97Y); assay: Intrinsic tryptophan fluorescence quenching, As; type: binding
T2 sequence (P46003 1-109 C12G/T15W/W35Y/W97Y): T1 sequence (P46003 1-109 T15W/C18G/W35Y/W97Y) with C12G, G18C
Method in brief: as §1

ArsD109 C13G/T15W = target: T3, ArsD109 C13G/T15W (Escherichia coli, UniProt P46003, C13G/T15W/W35Y/W97Y); assay: Intrinsic tryptophan fluorescence quenching, As; type: binding
T3 sequence (P46003 1-109 C13G/T15W/W35Y/W97Y): T1 sequence (P46003 1-109 T15W/C18G/W35Y/W97Y) with C13G, G18C
Method in brief: as §1

[3] = test system: single-tryptophan derivatives of ArsD109; type: binding, Escherichia coli; details: 1 μM protein mixed with equimolar As(III), absence of added thiols
Method in brief: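 Single-tryptophan ArsD109 (N-terminal His6, W35/97Y background carrying T15W or V17W), expressed in E. coli BL21(DE3). Protein at 1 μM in 50 mM MOPS-KOH pH 7.5 with 0.25 mM EDTA, room temperature, no thiol added. Sodium arsenite added from concentrated stock. Trp fluorescence (ex 295 nm, em 345 nm) followed over time and corrected for dilution.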

ArsA ATPase = ArsA ATPase (Escherichia coli, UniProt P08690); assay: Coupled ATPase assay, metalloid-stimulated ArsA activity; type: biochemical; details: DMSA titration
[4] = thiolate of GS^−1; cited from earlier work
ArsD109-ArsA = ArsD109-ArsA (Escherichia coli, UniProt P08690+P46003, DEL110-120); assay: Metalloid transfer assay on amylose column; type: biochemical; details: 5 mM nucleotide
[5] = quenching of T15W fluorescence, retains Cys12 and Cys13
[6] = quenching of T15W fluorescence, retains Cys13 and Cys18
[7] = quenching of T15W fluorescence, retains Cys12 and Cys18
[8] = additive 5 mM, 50 μM sodium arsenite, pH 7.5

SMILES: O=[As][O-].[Na+] [As(III), sodium arsenite]
- rate of fluorescence quenching at pH 9 relative to pH 7 ([1]; 50 μM sodium arsenite, 1 μM V17W, absence of GSH): ~ 10 fold
- fluorescence change in the absence of GSH ([1]; 50 μM sodium arsenite, pH 7.5): decreased very slowly
- fluorescence quenching [1]: approximately 50%
- Kd ([1]; read-out: Kd (binding affinity), calculated from koff/kon): 2 ± 1 µM
- koff ([2]; As(III) concentration dependence of fluorescence quenching, no added thiols): (3 ± 1) × 10^−4 s^−1
- Kd ([2]; calculated from koff/kon): 1.5 ± 0.5 µM
- fluorescence quenching [2]: approximately 50%
- Kd (ArsD109 C18G/T15W; calculated from koff/kon): 28 ± 3 µM
- koff (ArsD109 C18G/T15W; [5]): (1.4 ± 0.1) × 10^−3 s^−1
- kon (ArsD109 C18G/T15W; [5]): (5 ± 0.1) × 10^−5 s^−1 μM^−1
- Kd (ArsD109 C12G/T15W; calculated from koff/kon): 48 ± 3 µM
- koff (ArsD109 C12G/T15W; [6]): (2.4 ± 0.1) × 10^−3 s^−1
- kon (ArsD109 C12G/T15W; [6]): (5 ± 0.1) × 10^−5 s^−1 μM^−1
- Kd (ArsD109 C13G/T15W; calculated from koff/kon): 68 ± 6 µM
- koff (ArsD109 C13G/T15W; [7]): (2.7 ±0.1) × 10^−3 s^−1
- kon (ArsD109 C13G/T15W; [7]): (4 ±0.2) × 10^−5 s^−1 μM^−1
- time to attain a steady-state level of fluorescence [3]: more than 2 h

SMILES: O=C(O)[C@@H](S)[C@@H](S)C(=O)O [DMSA, dimercaptosuccinic acid]
- effect on basal activity of ArsA (ArsA ATPase; 0.3 μM ArsA alone): did not affect
- effect on As(III)-stimulated rate of ArsA activity (ArsA ATPase; 0.3 μM ArsA, 0.5 mM sodium arsenite): inhibited

SMILES: N[C@@H](CCC(=O)N[C@@H](CS)C(=O)NCC(=O)O)C(=O)O [GSH, reduced glutathione]
- acceleration of rate of As(III) fluorescence quenching ([1]; 5 mM GSH, 50 μM sodium arsenite, 1 μM V17W, pH 7.5): 10 fold
- rate of As(III) fluorescence quenching with additive ([1]; 5 mM GSH, 50 μM sodium arsenite, pH ≥8): too fast to measure accurately
- effect of additive on rate of fluorescence quenching by As(III) ([1]; additive 0.2 mM, 50 μM sodium arsenite, pH 7.5): had little effect
- effect of additive on rate of fluorescence quenching by As(III) [1, 8]: increased the rate substantially
- pKa [4]: 8.7

SMILES: N[C@@H](CS)C(=O)O [L-cysteine]
- effect of additive on rate of fluorescence quenching by As(III) [1, 8]: increased the rate of quenching

SMILES: Nc1ncnc2c1ncn2[C@@H]1O[C@H](COP(=O)([O-])OP(=O)([O-])O)[C@@H](O)[C@H]1O.[Mg+2] [MgADP]
- transfer of As(III) from MBP-ArsD109 to ArsA (ArsD109-ArsA; room temperature): As(III) eluted with MBP-ArsD109 and not with ArsA

SMILES: Nc1ncnc2c1ncn2[C@@H]1O[C@H](CO[P@](=O)(O)O[P@](=O)(O)O[P@@](=O)(O)S)[C@@H](O)[C@H]1O [MgATP-γ-S]
- transfer of As(III) from MBP-ArsD109 to ArsA (ArsD109-ArsA; room temperature): did not promote transfer

SMILES: Nc1ncnc2c1ncn2[C@@H]1O[C@H](COP(=O)(O)OP(=O)([O-])OP(=O)([O-])O)[C@@H](O)[C@H]1O.[Mg+2] [MgATP]
- transfer of As(III) from MBP-ArsD109 to ArsA (ArsD109-ArsA; 4 °C): almost no As(III) eluted with ArsA
- transfer of As(III) from MBP-ArsD109 to ArsA (ArsD109-ArsA; room temperature): nearly all of the As(III) eluted in the ArsA-containing fractions

SMILES: O.O.O.O=C([O-])[C@H]([O-])[C@@H]([O-])C(=O)[O-].O=C([O-])[C@H]([O-])[C@@H]([O-])C(=O)[O-].[K+].[K+].[Sb+3].[Sb+3] [Sb(III), potassium antimonyl tartrate]
- fluorescence quenching in the absence of added monothiols ([1]; 2.5 μM, pH 7.5): rapidly quenched fluorescence
- fluorescence quenching [1]: approximately 50%
- fluorescence quenching [2]: approximately 50%

SMILES: O=C(O)CCP(CCC(=O)O)CCC(=O)O [TCEP, tris(2-carboxyethyl)phosphine]
- effect of additive on rate of fluorescence quenching by As(III) [1, 8]: did not increase the rate of quenching

SMILES: OCCS [β-mercaptoethanol]
- effect of additive on rate of fluorescence quenching by As(III) [1, 8]: increased the rate of quenching
